# Published values from different studies.
# Protocols differ between the studies behind these lines.
# Organism: Bacillus subtilis
# Observed: microbial growth
Structure (SMILES),test,system,setting,MIC
CCCCCC/C=C\CCCCCCCCCc1cc(O)cc(O)c1,broth dilution,168,,> 64 µg/mL
CCCCCC[P+](/C=C(/c1ccccc1)c1cc(Cl)ccc1O)(CCCCCC)CCCCCC,,,21 h,2 µM
C/C=C(\C)c1cc(O)c(C)c(OC(=O)c2c(C)cc(O)c(Cl)c2O)c1,broth dilution,BS01,,4 µg/mL
Fc1ccc(NCc2ccc(Oc3ccccn3)cc2)cc1,,,,1.6 µg/mL
O=C(O)c1ccc(-n2cc(/C=N/Nc3cccc(Br)c3)c(-c3cccc(F)c3)n2)cc1,,ATCC6623,,12.5 µg/mL
O=C1NC(=S)N/C1=C\c1ccc(-c2ccc(N(c3ccccc3)c3ccccc3)cc2)cc1,broth dilution,ATCC6633,,> 1000 µg/mL
C[n+]1c(/C=C/c2c[nH]c3ccccc23)cc(/C=C2\Sc3ccccc3N2CCCN2CCOCC2)c2ccccc21.[I-],broth dilution,168,,8 µg/mL
CC1(C)S[C@@H]2[C@H](NC(=O)[C@H](N)c3ccccc3)C(=O)N2[C@H]1C(=O)O,broth dilution,BS01,,0.13 µg/mL
CCCCC[P+](/C=C(/c1ccccc1)c1cc(Cl)ccc1OC)(CCCCC)CCCCC,,,21 h,2 µM
O=C(O)c1ccc(-n2cc(/C=N/N(c3ccccc3)c3ccccc3)c(-c3cccc(F)c3)n2)cc1,,ATCC6623,,1.56 µg/mL
C[n+]1ccc(/C=C2\Sc3ccccc3N2CCCN2CCCCC2)c2ccccc21.[I-],broth dilution,168,,16 µg/mL
O=C(O)c1ccc(-n2cc(/C=N/Nc3c(F)c(F)cc(F)c3F)c(-c3cccc(F)c3)n2)cc1,,ATCC6623,,12.5 µg/mL
Cc1ccc(NCc2ccc(Oc3ccccn3)cc2)cc1,,,,1.8 µg/mL
CC1=NN(CNc2ccc(Cl)cc2)C(=O)C1=NNn1c(-c2ccccc2)nc2ccccc2c1=O,broth dilution,,24 h,103 µM
CCCCCCCC[P+](/C=C(/c1ccccc1)c1cc(Cl)ccc1O)(CCCCCCCC)CCCCCCCC,,,21 h,> 80 µM
O=C1NC(=S)S/C1=C\c1ccc(-c2ccc(N(c3ccccc3)c3ccccc3)cc2)c2ccccc12,broth dilution,ATCC6633,,1000 µg/mL
CC1(C)CCC(C)(C)c2cc(C(=O)Nc3ccc(C(=O)O)cc3)ccc21,broth dilution,,24 h,50 to 100 µM
CN[C@H](CC(C)C)C(=O)N[C@H]1C(=O)N[C@@H](CC(N)=O)C(=O)N[C@H]2C(=O)N[C@H]3C(=O)N[C@H](C(=O)N[C@H](C(=O)O)c4cc(O)cc(O)c4-c4cc3ccc4O)[C@H](O)c3ccc(c(Cl)c3)Oc3cc2cc(c3O[C@@H]2O[C@H](CO)[C@@H](O)[C@H](O)[C@H]2O[C@H]2C[C@](C)(N)[C@H](O)[C@H](C)O2)Oc2ccc(cc2Cl)[C@H]1O,broth dilution,ATCC6633,,0.24 µg/mL
C[C@@H](O)[C@H]1C(=O)N2C(C(=O)O)=C(S[C@@H]3CN[C@H](C(=O)N(C)C)C3)[C@H](C)[C@H]12,broth dilution,,24 h,0.0625 µg/mL
Brc1cccc(NCc2ccc(Oc3ccccn3)cc2)c1,,,,> 6.2 µg/mL
CC1CCN(CCCN2/C(=C/c3cc[n+](C)c4ccccc34)Sc3ccccc32)CC1.[I-],broth dilution,168,,4 µg/mL
CC1=NN(CNc2ccc(C(=O)O)cc2)C(=O)C1=NNn1c(-c2ccccc2)nc2ccccc2c1=O,broth dilution,,24 h,50.5 µM
Clc1cccc(NCc2ccc(Oc3ccccn3)cc2)c1,,,,1.8 µg/mL
CO[C@H]1O[C@H](COC(c2ccccc2)(c2ccccc2)c2ccccc2)[C@@H](OC(=O)c2ccc(C(C)(C)C)cc2)[C@H](OC(=O)c2ccc(C(C)(C)C)cc2)[C@H]1OC(=O)c1ccc(C(C)(C)C)cc1,broth dilution,,,1.25 µg/mL
O=C(O)CN1C(=O)/C(=C/c2ccc(-c3ccc(N(c4ccccc4)c4ccccc4)cc3)cc2)NC1=S,broth dilution,ATCC6633,,3.9 µg/mL
C/C=C(\C)c1cc(OC(=O)c2c(C)c(Cl)c(O)c(Cl)c2O)c(C)c(O)c1C(=O)O,broth dilution,BS01,,64 µg/mL
O=C(O)CN1C(=O)/C(=C/c2ccc(-c3ccc(N(c4ccccc4)c4ccccc4)cc3)cc2)SC1=S,broth dilution,ATCC6633,,1.95 µg/mL
O=C(O)c1ccc(-n2cc(/C=N/Nc3c(F)c(F)c(F)c(F)c3F)c(-c3cccc(F)c3)n2)cc1,,ATCC6623,,6.25 µg/mL
Brc1ccc(NCc2ccc(Oc3ccccn3)cc2)cc1,,,,> 3.1 µg/mL
CCCC[P+](/C=C(/c1ccccc1)c1cc(Cl)ccc1OC)(CCCC)CCCC,,,21 h,1 µM
O=C(O)c1cc(O)c(O)c(OC(=O)c2cc(O)c(O)c(O)c2)c1,broth dilution,ATCC6633,,> 200 µM
O=C(Nc1ccc2c(c1)OC(F)(F)O2)Nc1ccc(Cl)c(C(F)(F)F)c1,,168,,1 µM
CO[C@H]1/C=C/O[C@@]2(C)Oc3c(C)c(O)c4c(O)c(c(/C=N/N5CCN(C)CC5)c(O)c4c3C2=O)NC(=O)/C(C)=C\C=C\[C@H](C)[C@H](O)[C@@H](C)[C@@H](O)[C@@H](C)[C@H](OC(C)=O)[C@@H]1C,broth dilution,168,,4 µg/mL
O=C(O)c1ccc(-n2cc(/C=N/Nc3cccc(Cl)c3)c(-c3cccc(F)c3)n2)cc1,,ATCC6623,,12.5 µg/mL
CC1=NN(CNC(=O)c2ccccn2)C(=O)C1=NNn1c(-c2ccccc2)nc2ccccc2c1=O,broth dilution,,24 h,104 µM
CN[C@H](CC(C)C)C(=O)N[C@H]1C(=O)N[C@@H](CC(N)=O)C(=O)N[C@H]2C(=O)N[C@H]3C(=O)N[C@H](C(=O)N[C@H](C(=O)O)c4cc(O)cc(O)c4-c4cc3ccc4O)[C@H](O)c3ccc(c(Cl)c3)Oc3cc2cc(c3O[C@@H]2O[C@H](CO)[C@@H](O)[C@H](O)[C@H]2O[C@H]2C[C@](C)(N)[C@H](O)[C@H](C)O2)Oc2ccc(cc2Cl)[C@H]1O,,ATCC6623,,0.39 µg/mL
CCCCOC(=O)c1cc(O)c(O)c(O)c1,broth dilution,ATCC6633,,> 200 µM
O=C(O)c1cn(C2CC2)c2cc(N3CCNCC3)c(F)cc2c1=O,broth dilution,ATCC6633,,0.03 µg/mL
COc1cccc(OC)c1C(=O)N[C@@H]1C(=O)N2[C@@H]1SC(C)(C)[C@@H]2C(=O)O,broth dilution,168,,0.625 µg/mL
Cc1ccccc1NCc1ccc(Oc2ccccn2)cc1,,,,1.8 µg/mL
O=C1NC(=S)S/C1=C\c1ccc(-c2ccc(N(c3ccccc3)c3ccccc3)cc2)cc1,broth dilution,ATCC6633,,1000 µg/mL
O=C(O)c1ccc(-n2cc(/C=N/Nc3cccc(Cl)c3F)c(-c3cccc(F)c3)n2)cc1,,ATCC6623,,1.56 µg/mL
CC1(C)S[C@@H]2[C@H](NC(=O)[C@H](N)c3ccccc3)C(=O)N2[C@H]1C(=O)O,broth dilution,168,,32 µg/mL
O=C(O)c1ccc(-n2cc(/C=N/N(Cc3ccccc3)Cc3ccccc3)c(-c3ccc(F)cc3)n2)cc1,,ATCC6623,,6.25 µg/mL
Clc1ccccc1NCc1ccc(Oc2ccccn2)cc1,,,,1.8 µg/mL
Cc1cc(/C=C2\Sc3ccccc3N2CCCN2CCCCC2)c2ccccc2[n+]1C.[I-],broth dilution,168,,8 µg/mL
CC1=NN(CNc2ccccn2)C(=O)C1=NNn1c(-c2ccccc2)nc2ccccc2c1=O,broth dilution,,24 h,55.2 µM
